Key:
Mus musculus [1] = assay: Antitumor activity was determined for average 7-day weight change against P-388 leukemia in mice at a dose of 300 mg/kg; type: functional
Method in brief: (§1)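 Male B6D2F1J mice given 10⁶ P-388 cells ip on day 0, then treated ip once daily on days 1-4 (qd × 4), 5 mice per dose group. Compounds dosed in sterile saline, except one lipophilic thioether given in 10% Tween 80. Mice weighed on days 1 and 7; mean weight per mouse on day 1 and 7-day weight change reported in g and as percent.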

Mus musculus [2] = assay: Antitumor activity was determined for average 7-day weight change against P-388 leukemia in mice at a dose of 50 mg/kg; type: functional; method in brief: as §1
Mus musculus [3] = assay: Antitumor activity was determined for average weight on day 1 against P-388 leukemia in mice at a dose of 200 mg/kg; type: functional
Method in brief: (§2)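 Male B6D2F1J mice, groups of 5, inoculated ip with 10⁶ P-388 cells on day 0. Drug given ip on days 1-4 (qd × 4) in sterile saline, or in 10% Tween 80 for the poorly water-soluble thioether. Average weight per mouse recorded on day 1, with reweighing on day 7 for percent weight change. Untreated control groups had 10-17 animals per experiment.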

Mus musculus [4] = assay: Antitumor activity was determined for average weight on day 1 against P-388 leukemia in mice at a dose of 25 mg/kg; type: functional; method in brief: as §2
Mus musculus [5] = assay: Antitumor activity was determined for average weight on day 1 against P-388 leukemia in mice at a dose of 300 mg/kg; type: functional; method in brief: as §2
Mus musculus [6] = assay: Antitumor activity was determined for average weight on day 1 against P-388 leukemia in mice at a dose of 50 mg/kg; type: functional; method in brief: as §2
Mus musculus [7] = assay: Antitumor activity was determined for average weight on day 1 against P-388 leukemia in mice at a dose of 100 mg/kg; type: functional; method in brief: as §1
Mus musculus [8] = assay: Percent increase in life span against P-388 leukemia in mice was determined at a dose of 50 mg/kg; type: functional; conditions: P388
Method in brief: (§3)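 Male B6D2F1J mice, 5 per dose group, received 10⁶ P-388 cells ip on day 0. Dosing was ip qd × 4 on days 1-4 in sterile saline, or 10% Tween 80 for the butyl thioether. Median survival times of treated (T) and untreated control (C, 10-17 mice) groups were compared: %ILS = [(T/C) − 1]100. Weights taken on days 1 and 7.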

Mus musculus [9] = assay: Antitumor activity was determined for average 7-day weight change against P-388 leukemia in mice at a dose of 200 mg/kg; type: functional; method in brief: as §1
Mus musculus [10] = assay: Antitumor activity was determined for average 7-day weight change against P-388 leukemia in mice at a dose of 25 mg/kg; type: functional; method in brief: as §1
Mus musculus [11] = assay: Antitumor activity was determined for average 7-day weight change against P-388 leukemia in mice at a dose of 100 mg/kg; type: functional; method in brief: as §1
Mus musculus [12] = assay: Percent increase in life span against P-388 leukemia in mice was determined at a dose of 100 mg/kg; type: functional; conditions: P388; method in brief: as §3
Mus musculus [13] = assay: Percent increase in life span against P-388 leukemia in mice was determined at a dose of 200 mg/kg; type: functional; conditions: P388; method in brief: as §3
Mus musculus [14] = assay: Percent increase in life span against P-388 leukemia in mice was determined at a dose of 25 mg/kg; type: functional; conditions: P388; method in brief: as §3
Mus musculus [15] = assay: Percent increase in life span against P-388 leukemia in mice was determined at a dose of 300 mg/kg; type: functional; conditions: P388; method in brief: as §3
Mus musculus [16] = assay: Antitumor activity was determined for survival range of mice against P-388 leukemia in mice at a dose of 50 mg/kg; type: functional
Method in brief: (§4)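 Male B6D2F1J mice implanted ip with 10⁶ P-388 cells on day 0; test agents given ip on days 1–4 (qd × 4) in sterile saline, or in 10% Tween 80 for the lipophilic thioether. Groups of 5 treated mice, with 10–17 untreated controls per experiment. Mice weighed on days 1 and 7 to give the 7-day weight change in g and %. Survival recorded in days as median and range.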

Mus musculus [17] = assay: Antitumor activity was determined for median survival of mice against P-388 leukemia in mice at a dose of 100 mg/kg; type: functional; method in brief: as §4
Mus musculus [18] = assay: Antitumor activity was determined for median survival of mice against P-388 leukemia in mice at a dose of 200 mg/kg; type: functional; method in brief: as §4
Mus musculus [19] = assay: Antitumor activity was determined for median survival of mice against P-388 leukemia in mice at a dose of 25 mg/kg; type: functional; method in brief: as §4
Mus musculus [20] = assay: Antitumor activity was determined for survival range of mice against P-388 leukemia in mice at a dose of 100 mg/kg; type: functional; method in brief: as §4
Mus musculus [21] = assay: Antitumor activity was determined for survival range of mice against P-388 leukemia in mice at a dose of 25 mg/kg; type: functional; method in brief: as §4
Mus musculus [22] = assay: Antitumor activity was determined for survival range of mice against P-388 leukemia in mice at a dose of 300 mg/kg; type: functional; method in brief: as §4
Mus musculus [23] = assay: Antitumor activity was determined for median survival of mice against P-388 leukemia in mice at a dose of 50 mg/kg; type: functional; method in brief: as §4
Mus musculus [24] = assay: Antitumor activity was determined for 7-day average percent weight change against P-388 leukemia in mice at a dose of 100 mg/kg; type: functional; method in brief: as §1
Mus musculus [25] = assay: Antitumor activity was determined for 7-day average percent weight change against P-388 leukemia in mice at a dose of 200 mg/kg; type: functional; method in brief: as §1
Mus musculus [26] = assay: Antitumor activity was determined for 7-day average percent weight change against P-388 leukemia in mice at a dose of 25 mg/kg; type: functional; method in brief: as §1
Mus musculus [27] = assay: Antitumor activity was determined for 7-day average percent weight change against P-388 leukemia in mice at a dose of 300 mg/kg; type: functional; method in brief: as §1
Mus musculus [28] = assay: Antitumor activity was determined for 7-day average percent weight change against P-388 leukemia in mice at a dose of 50 mg/kg; type: functional; method in brief: as §1
L1210 = assay: Evaluated for cytotoxicity against L1210 mouse leukemia cells; type: functional; conditions: read-out: ID50 (the source's name)
Method in brief: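 L1210 murine leukemia cells in Eagle's minimal essential medium with 15% fetal calf serum, streptomycin (100 μg/mL), penicillin (100 units/mL) and 0.05 mM 2-mercaptoethanol. Cells counted by Coulter counter after 48 h exposure. ID50 is the 50% growth-inhibitory dose. Triplicate assays, standard deviation ±10%.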

Mus musculus [29] = assay: Antitumor activity was determined for median survival of mice against P-388 leukemia in mice at a dose of 300 mg/kg; type: functional; method in brief: as §4
Mus musculus [30] = assay: Antitumor activity was determined for survival range of mice against P-388 leukemia in mice at a dose of 200 mg/kg; type: functional; method in brief: as §4
P388 [31] = assay: Percent increase in life span against P-388 leukemia in mice was determined at a dose of 15 mg/kg; type: functional; conditions: Mus musculus; method in brief: as §3
P388 [32] = assay: Percent increase in life span against P-388 leukemia in mice was determined at a dose of 30 mg/kg; type: functional; conditions: Mus musculus; method in brief: as §3
P388 [33] = assay: Antitumor activity was determined for median survival of mice against P-388 leukemia in mice at a dose of 15 mg/kg; type: functional, Mus musculus; method in brief: as §4
P388 [34] = assay: Antitumor activity was determined for median survival of mice against P-388 leukemia in mice at a dose of 30 mg/kg; type: functional, Mus musculus; method in brief: as §4
P388 [35] = assay: Antitumor activity was determined for survival range of mice against P-388 leukemia in mice at a dose of 30 mg/kg; type: functional, Mus musculus; method in brief: as §4
P388 [36] = assay: Antitumor activity was determined for 7-day average percent weight change against P-388 leukemia in mice at a dose of 15 mg/kg; type: functional, Mus musculus; method in brief: as §4
P388 [37] = assay: Antitumor activity was determined for 7-day average percent weight change against P-388 leukemia in mice at a dose of 30 mg/kg; type: functional, Mus musculus; method in brief: as §4
P388 [38] = assay: Antitumor activity was determined for average 7-day weight change against P-388 leukemia in mice at a dose of 15 mg/kg; type: functional, Mus musculus; method in brief: as §4
P388 [39] = assay: Antitumor activity was determined for average 7-day weight change against P-388 leukemia in mice at a dose of 30 mg/kg; type: functional, Mus musculus; method in brief: as §4
P388 [40] = assay: Antitumor activity was determined for average weight on day 1 against P-388 leukemia in mice at a dose of 15 mg/kg; type: functional, Mus musculus; method in brief: as §4
P388 [41] = assay: Antitumor activity was determined for average weight on day 1 against P-388 leukemia in mice at a dose of 30 mg/kg; type: functional, Mus musculus; method in brief: as §4
P388 [42] = assay: Antitumor activity was determined for survival range of mice against P-388 leukemia in mice at a dose of 15 mg/kg; type: functional, Mus musculus; method in brief: as §4

SMILES: O=C(O)[C@H]1OC(n2cc(F)c(=O)[nH]c2=O)[C@H](O)[C@@H]1O (some centres undefined)
- Average weight (Mus musculus [1]): 0 g mouse-1
- Average weight (Mus musculus [2]): 1.6 g mouse-1
- Average weight (Mus musculus [3]): 23.8 g mouse-1
- Average weight (Mus musculus [4]): 24.6 g mouse-1
- Average weight (Mus musculus [5]): 25 g mouse-1
- Average weight (Mus musculus [6]): 24.2 g mouse-1
- Average weight (Mus musculus [7]): 23.6 g mouse-1
- ILS at 50 mg/kg (Mus musculus [8]): 36%
- Average weight (Mus musculus [9]): -0.8 g mouse-1
- Average weight (Mus musculus [10]): 2.6 g mouse-1
- Average weight (Mus musculus [11]): 2 g mouse-1
- ILS at 100 mg/kg (Mus musculus [12]): 45%
- ILS at 200 mg/kg (Mus musculus [13]): 45%
- ILS at 25 mg/kg (Mus musculus [14]): 27%
- ILS at 300 mg/kg (Mus musculus [15]): 63%
- Survival range (Mus musculus [16]): 13
- Survival median (Mus musculus [17]): 16
- Survival median (Mus musculus [18]): 16
- Survival median (Mus musculus [19]): 14
- Survival range (Mus musculus [20]): 15
- Survival range (Mus musculus [21]): 14
- Survival range (Mus musculus [22]): 16
- Survival median (Mus musculus [23]): 15
- Weight change (Mus musculus [24]): 8%
- Weight change (Mus musculus [25]): -3%
- Weight change (Mus musculus [26]): 10%
- Weight change (Mus musculus [27]): 0%
- Weight change (Mus musculus [28]): 7%
- IC50 (L1210): > 1000 µM
- Survival median (Mus musculus [29]): 18
- Survival range (Mus musculus [30]): 16

SMILES: O=c1[nH]cc(F)c(=O)[nH]1 [FLUOROURACIL]
- ILS at 15 mg/kg (P388 [31]): 73%
- ILS at 30 mg/kg (P388 [32]): 91%
- Survival median (P388 [33]): 19
- Survival median (P388 [34]): 21
- Survival range (P388 [35]): 11
- Weight change (P388 [36]): 2%
- Weight change (P388 [37]): -13%
- Average weight (P388 [38]): 0.4 g mouse-1
- Average weight (P388 [39]): -3.2 g mouse-1
- Average weight (P388 [40]): 24.4 g mouse-1
- Average weight (P388 [41]): 24.2 g mouse-1
- IC50 (L1210): 1 µM
- Survival range (P388 [42]): 15

From ChEMBL document CHEMBL1122125, “Synthesis and in vivo antitumor activity of potential 5-fluorouracil prodrugs” (1982)
